For experiment [1], the target named is T1, Adenosine receptor A1 (Homo sapiens, UniProt P30542).
T1 sequence (P30542 whole entry): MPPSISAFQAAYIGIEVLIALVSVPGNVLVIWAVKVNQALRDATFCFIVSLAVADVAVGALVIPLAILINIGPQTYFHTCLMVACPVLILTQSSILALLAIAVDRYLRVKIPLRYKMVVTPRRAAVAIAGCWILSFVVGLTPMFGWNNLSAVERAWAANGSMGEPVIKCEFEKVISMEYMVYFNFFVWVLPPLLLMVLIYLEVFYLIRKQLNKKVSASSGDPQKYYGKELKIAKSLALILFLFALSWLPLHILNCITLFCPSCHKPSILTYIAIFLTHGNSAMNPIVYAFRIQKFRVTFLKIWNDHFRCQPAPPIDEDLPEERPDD
Briefly: Displacement of [3H]CCPA from human cloned adenosine A1 receptor expressed in CHO cells. In kind it is cell-based. The procedure, abridged: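 CHO membranes with hA1 receptor, from 1000g 4 min spin then 100000g 30 min. Incubated 3 h at 25 °C with 1 nM [3H]CCPA, 0.2 U/mL adenosine deaminase, 20 μg protein in 50 mM Tris/HCl pH 7.4 and graded compound. Nonspecific binding with 1 mM theophylline.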
On the technique in general: In a radioligand displacement assay an active substance lowers the binding of a labelled ligand.

In experiment [2] the target is Adenosine receptor A2a (Homo sapiens, UniProt P29274). Description: Displacement of [3H]NECA from human cloned adenosine A2a receptor expressed in CHO cells. It counts as cell-based. The procedure, abridged: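 hA2A-CHO membranes, prepared by two-step centrifugation, were incubated with 30 nM [3H]NECA, 50 μg protein and graded compound under the A1 binding conditions. Nonspecific binding with 100 μM R-PIA.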
Sequence of Adenosine receptor A2a (P29274 whole entry): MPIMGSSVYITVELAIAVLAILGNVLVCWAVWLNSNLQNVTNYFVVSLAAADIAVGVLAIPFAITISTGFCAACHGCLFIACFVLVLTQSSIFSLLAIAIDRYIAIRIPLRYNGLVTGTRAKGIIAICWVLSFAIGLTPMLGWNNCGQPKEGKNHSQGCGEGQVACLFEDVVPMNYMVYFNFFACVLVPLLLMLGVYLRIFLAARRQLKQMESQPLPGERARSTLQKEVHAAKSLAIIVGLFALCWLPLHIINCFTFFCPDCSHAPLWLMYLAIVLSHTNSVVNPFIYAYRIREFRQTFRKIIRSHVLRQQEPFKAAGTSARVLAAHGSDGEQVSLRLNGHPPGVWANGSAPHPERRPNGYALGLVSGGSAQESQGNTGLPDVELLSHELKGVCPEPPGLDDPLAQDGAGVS

The target of experiment [3] is T2, Adenosine receptor A3 (Homo sapiens, UniProt P0DMS8).
T2 sequence (P0DMS8 whole entry): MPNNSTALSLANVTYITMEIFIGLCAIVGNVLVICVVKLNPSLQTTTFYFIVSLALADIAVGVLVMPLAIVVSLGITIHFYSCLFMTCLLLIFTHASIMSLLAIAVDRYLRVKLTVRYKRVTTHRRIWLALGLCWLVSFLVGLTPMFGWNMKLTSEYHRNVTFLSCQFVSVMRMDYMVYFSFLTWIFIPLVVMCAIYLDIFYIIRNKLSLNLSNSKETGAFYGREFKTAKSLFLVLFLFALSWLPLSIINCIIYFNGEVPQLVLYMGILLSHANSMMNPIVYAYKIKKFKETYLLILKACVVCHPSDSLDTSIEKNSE
Briefly: Displacement of [3H]NECA from human cloned adenosine A3 receptor expressed in CHO cells. It counts as cell-based.

Experiment [4] deals with T3, Adenosine receptor A2b (Homo sapiens, UniProt P29275).
T3 sequence (P29275 whole entry): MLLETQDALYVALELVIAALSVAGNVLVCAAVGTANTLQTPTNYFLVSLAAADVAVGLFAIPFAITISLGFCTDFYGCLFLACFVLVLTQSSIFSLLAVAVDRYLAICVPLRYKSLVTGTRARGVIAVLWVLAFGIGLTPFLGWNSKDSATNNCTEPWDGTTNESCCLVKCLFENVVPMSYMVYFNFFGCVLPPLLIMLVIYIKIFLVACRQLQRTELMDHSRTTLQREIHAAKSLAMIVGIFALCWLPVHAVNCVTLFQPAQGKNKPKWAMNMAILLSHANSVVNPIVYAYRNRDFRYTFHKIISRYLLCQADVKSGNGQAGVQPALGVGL
Description: Antagonist activity at human cloned adenosine A2b receptor expressed in CHO cells assessed as inhibition of NECA-stimulated cAMP accumulation. In kind it is functional, cell-based. The procedure, abridged:
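Membranes from CHO cells with hA2B receptor, prepared by a single 30 min spin at 54000g and resuspended in 50 mM Tris/HCl pH 7.4, used fresh. Antagonist inhibition of NECA-stimulated adenylyl cyclase gave IC50 by Hill fit; Ki from Cheng–Prusoff.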

Experiment [5] addresses Adenosine receptors; A1 & A3 (Homo sapiens) (UniProt P30542+P0DMS8). Briefly: Selectivity ratio of Ki for human adenosine A1 receptor to Ki for human adenosine A3.
For experiment [6], the species on record is Homo sapiens. Description: Selectivity ratio of Ki for human adenosine A2A receptor to Ki for human adenosine A3.

pKi: −log10 of the molar value.

Take `Cn1cc2c(nc(N)n3nc(-c4ccccc4)nc23)n1`: the pKi (as a rule, the negative decadic logarithm of the Ki, by convention in mol/L) in experiment [1] is 6.47; in experiment [2] it was 6.92; in experiment [3], 7.12; in experiment [4], less than 5.00. Further, the Ratio Ki in experiment [5] came out at 4.52; in experiment [6], 1.61.

For the molecule `Cn1cc2c(nc(NC(=O)Cc3ccccc3)n3nc(-c4ccc(Cl)cc4)nc23)n1`, the pKi in experiment [1] is 5.31; in experiment [2], 5.08; in experiment [3], 9.61; in experiment [4], less than 5.00. The Ratio Ki was found to be 19600 in experiment [5] and 33500 in experiment [6].

Consider `COc1ccc(-c2nc3c4cn(C)nc4nc(NC(=O)Cc4ccccc4)n3n2)cc1`, for which the pKi in experiment [1] was less than 4.52; in experiment [2] it was less than 4.00; in experiment [3], 9.62; in experiment [4] it was less than 5.00. For the same molecule, the Ratio Ki is more than 124000 in experiment [5] and more than 415000 in experiment [6].

On to `Nc1nc2nn(CCc3ccccc3)cc2c2nc(-c3ccccc3)nn12`, for which the pKi in experiment [1] was 7.13; in experiment [2], 6.71; in experiment [3], 7.12; in experiment [4], less than 5.00. Also, the Ratio Ki in experiment [5] was 0.975; in experiment [6], 2.56.

For the molecule `Nc1nc2nn(CCc3ccccc3)cc2c2nc(-c3ccc(F)cc3)nn12`, the pKi in experiment [1] is 7.41; in experiment [2], 6.90; in experiment [3] it was 7.30; in experiment [4] it was less than 5.00. In addition, the results for the Ratio Ki in experiment [5] and in experiment [6] were 0.773 and 2.51, respectively.

On to `Cn1cc2c(nc(N(C(=O)c3ccccc3)C(=O)c3ccccc3)n3nc(-c4ccc(Cl)cc4)nc23)n1`, for which the pKi in experiment [1] is less than 5.00; in experiment [2], less than 5.00; in experiment [3], 8.16; in experiment [4], less than 5.00. Besides, the Ratio Ki in experiment [5] and in experiment [6] was more than 1440 each time.

Consider `Cn1cc2c(nc(N)n3nc(-c4ccc(F)cc4)nc23)n1`, for which the pKi is 6.00 in experiment [1], 6.45 in experiment [2], 7.50 in experiment [3] and less than 5.00 in experiment [4]. Besides, the Ratio Ki in experiment [5] is 32.2; in experiment [6], 11.3.

With `Cn1cc2c(nc(NC(=O)Cc3ccccc3)n3nc(-c4ccc(Br)cc4)nc23)n1`, the negative-log Ki (pKi) was 4.61 in experiment [1], less than 4.00 in experiment [2], 9.46 in experiment [3] and less than 5.00 in experiment [4]. For the same molecule, the Ratio Ki is 70700 in experiment [5] and more than 290000 in experiment [6].

Regarding `Cn1cc2c(nc(NC(=O)c3ccccc3)n3nc(-c4ccccc4)nc23)n1`, the negative-log Ki (pKi) is 6.21 in experiment [1], 6.49 in experiment [2], 8.30 in experiment [3] and less than 5.00 in experiment [4]. Besides, the Ratio Ki is 124 in experiment [5] and 64.8 in experiment [6].

Take `CCn1ncc2c1nc(N)n1nc(-c3ccc(Cl)cc3)nc21`: the pKi in experiment [1] is 6.92; in experiment [2] it was 7.08; in experiment [3] it was 6.25; in experiment [4], less than 5.00. Moreover, the Ratio Ki was 0.21 in experiment [5] and 0.15 in experiment [6].

With `Cn1cc2c(nc(N)n3nc(-c4ccco4)nc23)n1`, the Ratio Ki in experiment [5] was 0.33; in experiment [6], 0.009.

As to `COc1ccc(-c2nc3c4cn(CCc5ccccc5)nc4nc(N)n3n2)cc1`, the pKi in experiment [1] is 6.54; in experiment [2] it was 5.85; in experiment [3], 7.60; in experiment [4], less than 5.00. In addition, the values for the Ratio Ki in experiment [5] and in experiment [6] were 11.6 and 56, respectively.

For the molecule `COc1ccc(-c2nc3c4cn(C)nc4nc(N(C(=O)c4ccccc4)C(=O)c4ccccc4)n3n2)cc1`, the negative logarithm of the Ki (pKi) in experiment [1] is less than 5.00; in experiment [2] it was less than 5.00; in experiment [3], 8.16; in experiment [4] it was less than 5.00. Also, the Ratio Ki in experiment [5] and in experiment [6] was more than 1450 throughout.

For `Nc1nc2nn(CCc3ccccc3)cc2c2nc(-c3ccc(Br)cc3)nn12`, the pKi in experiment [1] was 6.30; in experiment [2] it was less than 4.52; in experiment [3] it was 6.66; in experiment [4], less than 5.00. The Ratio Ki was 2.25 in experiment [5] and more than 136 in experiment [6].

Consider `O=C(Nc1nc2nn(CCc3ccccc3)cc2c2nc(-c3ccc(Br)cc3)nn12)c1ccccc1`, for which the negative-log Ki (pKi) in experiment [1] is 6.57; in experiment [2], less than 4.00; in experiment [3], 6.82; in experiment [4], less than 5.00. Moreover, the Ratio Ki in experiment [5] was 1.76; in experiment [6] it was more than 654.

`Cn1cc2c(nc(N)n3nc(-c4ccc(Br)cc4)nc23)n1`: the pKi in experiment [1] was 5.54; in experiment [2], 5.82; in experiment [3], 7.41; in experiment [4], less than 5.00. The results for the Ratio Ki in experiment [5] and in experiment [6] were 74.9 and 38.9, respectively.

For `Cn1cc2c(nc(NC(=O)Cc3ccccc3)n3nc(-c4ccc([N+](=O)[O-])cc4)nc23)n1`, the negative-log Ki (pKi) in experiment [1] is 4.63; in experiment [2], 4.62; in experiment [3] it was 9.20; in experiment [4], less than 5.00. The values for the Ratio Ki in experiment [5] and in experiment [6] were 37200 and 38300, respectively.

In the case of `O=C(Nc1nc2nn(CCc3ccccc3)cc2c2nc(-c3ccccc3)nn12)c1ccccc1`, the pKi in experiment [1] was 6.50; in experiment [2], 6.02; in experiment [3], 7.62; in experiment [4], less than 5.00. Besides, the Ratio Ki in experiment [5] stood at 13.1; in experiment [6], 40.3.

On to `Cn1cc2c(nc(NC(=O)Cc3ccccc3)n3nc(-c4ccccc4)nc23)n1`, for which the pKi in experiment [1] was 6.25; in experiment [2], 6.11; in experiment [3], 9.97; in experiment [4], less than 5.00. The Ratio Ki worked out at 5200 in experiment [5] and 7200 in experiment [6].

`Cn1cc2c(nc(NC(=O)Cc3ccccc3)n3nc(-c4ccc(F)cc4)nc23)n1`: the negative-log Ki (pKi) is 5.64 in experiment [1], 5.60 in experiment [2], 9.70 in experiment [3] and less than 5.00 in experiment [4]. The Ratio Ki in experiment [5] worked out at 11400; in experiment [6] it was 12600.

Regarding `Cn1cc2c(nc(NC(=O)c3ccccc3)n3nc(-c4ccc(Cl)cc4)nc23)n1`, the negative-log Ki (pKi) in experiment [1] was less than 4.52; in experiment [2], less than 4.00; in experiment [3], 8.55; in experiment [4], less than 5.00. Moreover, the Ratio Ki in experiment [5] was more than 10600; in experiment [6], more than 35500.

Regarding `COc1ccc(-c2nc3c4cn(C)nc4nc(N)n3n2)cc1`, the pKi was 5.01 in experiment [1], 5.92 in experiment [2], 7.78 in experiment [3] and less than 5.00 in experiment [4]. The figures for the Ratio Ki in experiment [5] and in experiment [6] were 583 and 71.3, respectively.

For the molecule `Cn1cc2c(nc(NC(=O)Cc3ccccc3)n3nc(-c4ccco4)nc23)n1`, the results for the Ratio Ki in experiment [5] and in experiment [6] were 867 and 522, respectively.

For the molecule `Nc1nc2nn(CCc3ccccc3)cc2c2nc(-c3ccc(Cl)cc3)nn12`, the pKi in experiment [1] is 6.69; in experiment [2], 5.66; in experiment [3], 7.10; in experiment [4] it was less than 5.00. The Ratio Ki was 2.56 in experiment [5] and 27.4 in experiment [6].

Regarding `Cn1cc2c(nc(N)n3nc(-c4ccc([N+](=O)[O-])cc4)nc23)n1`, the negative logarithm of the Ki (pKi) is less than 3.52 in experiment [1], less than 5.00 in experiment [2], 6.18 in experiment [3] and less than 5.00 in experiment [4]. The Ratio Ki in experiment [5] was more than 458; in experiment [6] it was more than 15.3.

For the molecule `Cn1cc2c(nc(NC(=O)c3ccccc3)n3nc(-c4ccc([N+](=O)[O-])cc4)nc23)n1`, the pKi in experiment [1] is less than 4.52; in experiment [2], less than 4.00; in experiment [3], 7.25; in experiment [4], less than 5.00. Further, the Ratio Ki in experiment [5] was more than 532; in experiment [6] it was more than 1770.

(Values after ChEMBL document CHEMBL1156179 (J Med Chem, 2010).)
